Data on 13 compounds can be found in ChEMBL document CHEMBL1208772, “Design, synthesis, and structure-activity relationship study of conformationally constrained analogs of indole-3-carboxamides as novel CB1 cannabinoid receptor agonists” (Bioorg Med Chem Lett, 2010).

The target of data set [1] is T1, Cannabinoid receptor 1 (Homo sapiens, UniProt P21554). Description: Agonist activity at human cannabinoid CB1 receptor expressed in CHO cells after 5 hrs by luciferase reporter gene assay. Type of data set: functional, cell-based. In outline: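 Functional agonism was tested in CHO cells doubly transfected with human CB1 and a luciferase reporter gene. Potency is reported as pEC50, the mean of three experiments.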
T1 sequence (P21554 whole entry): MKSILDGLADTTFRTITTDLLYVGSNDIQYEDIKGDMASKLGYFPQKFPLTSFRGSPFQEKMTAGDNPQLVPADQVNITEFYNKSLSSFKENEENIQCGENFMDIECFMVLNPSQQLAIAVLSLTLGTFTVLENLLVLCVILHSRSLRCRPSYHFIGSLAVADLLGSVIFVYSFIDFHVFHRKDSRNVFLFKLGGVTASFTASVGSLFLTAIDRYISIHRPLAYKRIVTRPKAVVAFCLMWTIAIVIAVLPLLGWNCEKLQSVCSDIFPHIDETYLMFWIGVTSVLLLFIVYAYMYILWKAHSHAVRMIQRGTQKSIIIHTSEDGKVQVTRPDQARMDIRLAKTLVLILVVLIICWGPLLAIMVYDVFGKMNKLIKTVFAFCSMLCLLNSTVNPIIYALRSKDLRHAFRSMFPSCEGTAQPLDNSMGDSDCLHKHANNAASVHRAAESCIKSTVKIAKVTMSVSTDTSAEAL

A short description of data set [2]: Aqueous solubility of the compound at phosphate buffer solution of pH 7. Type of data set: physicochemical. In outline:
(§1)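 MSF solubility of the HCl salt was measured in citrate buffer (nominal pH 5) and in PBS (nominal pH 7.4). The final pH of each solution was recorded and reported alongside the solubility in mg/L.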

Data set [3] is described as follows: Aqueous solubility of the compound at citrate buffer of pH 4.9. It counts as physicochemical. In outline: as §1
In another data set the target is Cannabinoid receptor 2 (Homo sapiens, UniProt P34972). Description: Displacement of [3H]CP-55940 from human cannabinoid CB2 receptor expressed in insect Sf9 cells. In outline:
(§2)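 Affinity at CB1 and CB2 came from radioligand competition binding with [3H]CP 55,940 and is reported as pKi.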

Data set [4] concerns the target T1, Cannabinoid receptor 1. Briefly: Displacement of [3H]CP-55940 from human cannabinoid CB1 receptor expressed in insect Sf9 cells. A digest of the protocol: as §2
Data set [5] can be described thus: Aqueous solubility of the compound at phosphate buffer solution of pH 6.7. It counts as physicochemical.
Data set [6] is described as follows: Aqueous solubility of the compound at citrate buffer of pH 5. It counts as physicochemical.
Data set [7] can be described thus: Tmax in ICR mouse brain at 0.5 umol/kg, iv. Type of data set: ADME, organism-based. In outline:
(§3)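 ICR mice received a single iv dose in saline vehicle. Brain and plasma levels were measured with terminal sampling under CO2. Plasma Cmax was taken at t = 0.05 h. Brain exposure was given as Cmax, tmax and AUC over 0–1 h, plus a brain:plasma Cmax ratio from the same study.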

A short description of data set [8]: Cmax in ICR mouse plasma at 0.5 umol/kg, iv after 0.05 hrs. It counts as ADME, organism-based. Set-up: dose 0.5 umol/kg, route intravenous. A digest of the protocol: as §3
In the next data set the test system is Brain. Description: AUC (0 to 1 hr) in ICR mouse brain at 0.5 umol/kg, iv. More on the design: dose 0.5 umol/kg, time < 1 hr, route intravenous. Type of data set: ADME, organism-based. As to conditions: in vivo. In outline:
as §3

Data set [9] is described as follows: AUC in ICR mouse plasma at 0.5 umol/kg, iv. Type of data set: ADME. In outline: as §3
Data set [10] in a line: Cmax in ICR mouse brain at 0.5 umol/kg, iv. Type of data set: ADME, organism-based. More on the design: dose 0.5 umol/kg, route intravenous. A digest of the protocol: as §3
Data set [11] in a line: Volume of distribution at steady state in ICR mouse at 0.5 umol/kg, iv. It counts as ADME, organism-based. To be noted: in vivo, read-out: Vdss. A digest of the protocol: as §3
The test system of another data set is Mus musculus. Briefly: Antinociceptive activity against Freund's complete adjuvant-induced […] pain in iv dosed mouse assessed as increase in tail flick latency by tail flick test. It counts as functional.
The nature of data set [12]: Clearance in ICR mouse at 0.5 umol/kg, iv. It counts as ADME, organism-based. As to conditions: in vivo. A digest of the protocol: as §3
Data set [13] can be described thus: Ratio of Cmax in brain to plasma in ICR mouse brain at 0.5 umol/kg, iv. As to conditions: brain and plasma. Type of data set: ADME. In outline:
as §3

A short description of data set [14]: Intrinsic clearance in mouse liver microsomes. Type of data set: ADME, Microsome.
Data set [15] is described as follows: Elimination half life in ICR mouse at 0.5 umol/kg, iv. It counts as ADME, organism-based. To be noted: in vivo, read-out: beta t1/2 (converted). A digest of the protocol: as §3

Structures are written as SMILES. ≈ marks a conversion by molar mass, not a printed value. Bounds are passed on as bounds.

Cannabinoid receptor 2, sequence (P34972 whole entry): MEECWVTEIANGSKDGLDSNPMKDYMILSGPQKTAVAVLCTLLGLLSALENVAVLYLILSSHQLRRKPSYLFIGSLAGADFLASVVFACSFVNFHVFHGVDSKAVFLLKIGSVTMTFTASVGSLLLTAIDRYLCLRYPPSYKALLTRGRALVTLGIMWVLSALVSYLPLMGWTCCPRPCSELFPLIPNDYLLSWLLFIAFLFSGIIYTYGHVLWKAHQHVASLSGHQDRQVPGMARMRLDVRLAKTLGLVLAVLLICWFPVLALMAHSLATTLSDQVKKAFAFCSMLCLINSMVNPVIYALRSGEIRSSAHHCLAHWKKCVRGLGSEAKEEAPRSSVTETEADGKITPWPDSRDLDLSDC

As for `CCN1CCN(C(=O)c2cn3c4c(cccc24)OCC3C2CCCCC2)CC1` (configuration not stated), a half-maximal effect on Cannabinoid receptor 1 [1] (EC50) was put at 31.6 nM.
In turn, `CCN1CCN(C(=O)c2cn3c4c(cccc24)CCC3C2CCCCC2)CC1` (configuration not stated) gave an EC50 on Cannabinoid receptor 1 [1] of 25.1 nM. Besides, the values for the solubility in data set [2] and in [3] were 114 µg/mL (≈ 300 µM) and 3510 µg/mL (≈ 9250 µM), respectively.
As to `CCN1CCN(C(=O)c2cn3c4c(cccc24)OC[C@H]3C2CCCCC2)CC1`, the Ki at Cannabinoid receptor 2 is 3.98 nM; on Cannabinoid receptor 1 [4] it was 12.6 nM.
For the compound `CCN1CCN(C(=O)c2cn3c4c(cccc24)OC[C@@H]3C2CCCCC2)CC1`, the EC50 on Cannabinoid receptor 1 [1] was greater than 10000 nM. The solubility in data set [2] is 308 µg/mL (≈ 807 µM); in [3], greater than 4000 µg/mL.
Turning to `CCN1CCN(C(=O)c2cn(CC3CCCCC3)c3c(OC)cccc23)CC1`, the solubility in data set [5] turned out to be 216 µg/mL (≈ 563 µM); in data set [6] it was 3400 µg/mL (≈ 8860 µM). On Cannabinoid receptor 1 [1], this compound had an EC50 of 158 nM.
With `O=C(c1cn2c3c(cccc13)OC[C@H]2C1CCCCC1)N1CCNCC1`, the EC50 at Cannabinoid receptor 1 [1] is 3980 nM.
On the same count and under the same terms, the result for `C[C@@H]1CN(C(=O)c2cn3c4c(cccc24)OC[C@H]3C2CCCCC2)C[C@H](C)N1` reads 126 nM.
The same measure, in the same setting: the result for `CCN1[C@H](C)CN(C(=O)c2cn(CC3CCCCC3)c3c(OC)cccc23)C[C@@H]1C` reads 10 nM; that for `COc1cccc2c(C(=O)N3C[C@@H](C)N(C)[C@@H](C)C3)cn(CC3CCCCC3)c12`, 25.1 nM.
On to `C[C@H]1CN(C(=O)c2cn3c4c(cccc24)OC[C@H]3C2CCCCC2)CCN1C`, for which the Tmax in [7] is 10.2 min. For the same compound, the Cmax in [8] stood at 51.5 ng/mL; in data set [10] it was 76.2 ng/g. Further, the AUC in the data set with Brain was found to be 44.6 ng·h/g; in data set [9], 23.7 ng·h/mL. Also, the Vd in data set [11] was determined as 2.6 L/kg. Further, the ED50 with Mus musculus is 0.19 µmol/kg. This compound returned a clearance in [12] of 134 mL/min/kg. Also, the Kp in [13] amounted to 1.48. In data set [14], this compound displayed a microsomal CLint greater than 180 µL/min/mg. In data set [15], the half-life was 13.8 min. In addition, the Ki on Cannabinoid receptor 2 is 0.398 nM; at Cannabinoid receptor 1 [4], 2 nM.
`C[C@H]1CN(C(=O)c2cn3c4c(cccc24)OC[C@H]3C2CCCCC2)CCN1` gave an EC50 at Cannabinoid receptor 1 [1] of 501 nM.
On the same count and under the same terms, in the case of `C[C@@H]1CN(C)C[C@H](C)N1C(=O)c1cn2c3c(cccc13)OC[C@H]2C1CCCCC1` it was 63.1 nM; in that of `C[C@@H]1CNC[C@H](C)N1C(=O)c1cn2c3c(cccc13)OC[C@H]2C1CCCCC1`, 794 nM.
